Assay outcomes deposited in PubChem BioAssay by several laboratories.
Shown are actives, neighbours in structure and some others; about 1.7% of the full set was active somewhere.
Vif inh = inhibitors of HIV Vif | 340,000 compounds, 0.35% hits | HEK293T cells, Vif self-association by quenched fluorescence, imaging, 24 h | inhibition, % at 7.49 µM; in the data active = inhibition above about 50%, passing the limit was not always enough; inconclusive = no clear call, values can overlap the other calls; inactive = below about 31%
T cell modulator = modulates CD8 T cell binding to vesicles; AID 2052; 330,000 compounds, 0.068% hits; response (vesicle binding), % at 7 µM; 2C CD8+ T cell-vesicle binding, flow cytometry; active compounds read low;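 active = response, share of CD8 T cells binding vesicles, and their 90th percentile fluorescence all below set limits, cut at about 80% in these data, passing the limit was not always enough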;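 note: values below 100% mean blocked vesicle binding to the CD8+ T cells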
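Assay system – 2C mouse CD8+ T cells · Also added – QL9-loaded Drosophila micro-vesicles · Timing – Cell–vesicle co-incubation 1.5 h at 37 °C, staining 20 min on ice · Signal – flow cytometry of vesicle-bound cells · Measure – percent CD8+ FL2 mean versus row control · Controls – Peptide-free naked vesicles (low) and QL9 vesicles with 0.7% DMSO vehicle (high)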
Pemphigus Ab inh = inhibitors of pemphigus antibody binding to human desmoglein-3 | AID 588358 | binding (percent of control), % at 10 µM | DSG3-coupled beads, scFv-anti-DSG3-GFP binding, flow cytometry; active compounds read low | P32926 | 310,000 compounds, 0.48% hits;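 active = binding more than 3 SD below its plate's average and above zero; inconclusive = below that plate limit but binding exactly zero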;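 note: hits lower antibody fragment binding to DSG3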
Target sequence (P32926 whole entry, looked up, the tested form may be a part): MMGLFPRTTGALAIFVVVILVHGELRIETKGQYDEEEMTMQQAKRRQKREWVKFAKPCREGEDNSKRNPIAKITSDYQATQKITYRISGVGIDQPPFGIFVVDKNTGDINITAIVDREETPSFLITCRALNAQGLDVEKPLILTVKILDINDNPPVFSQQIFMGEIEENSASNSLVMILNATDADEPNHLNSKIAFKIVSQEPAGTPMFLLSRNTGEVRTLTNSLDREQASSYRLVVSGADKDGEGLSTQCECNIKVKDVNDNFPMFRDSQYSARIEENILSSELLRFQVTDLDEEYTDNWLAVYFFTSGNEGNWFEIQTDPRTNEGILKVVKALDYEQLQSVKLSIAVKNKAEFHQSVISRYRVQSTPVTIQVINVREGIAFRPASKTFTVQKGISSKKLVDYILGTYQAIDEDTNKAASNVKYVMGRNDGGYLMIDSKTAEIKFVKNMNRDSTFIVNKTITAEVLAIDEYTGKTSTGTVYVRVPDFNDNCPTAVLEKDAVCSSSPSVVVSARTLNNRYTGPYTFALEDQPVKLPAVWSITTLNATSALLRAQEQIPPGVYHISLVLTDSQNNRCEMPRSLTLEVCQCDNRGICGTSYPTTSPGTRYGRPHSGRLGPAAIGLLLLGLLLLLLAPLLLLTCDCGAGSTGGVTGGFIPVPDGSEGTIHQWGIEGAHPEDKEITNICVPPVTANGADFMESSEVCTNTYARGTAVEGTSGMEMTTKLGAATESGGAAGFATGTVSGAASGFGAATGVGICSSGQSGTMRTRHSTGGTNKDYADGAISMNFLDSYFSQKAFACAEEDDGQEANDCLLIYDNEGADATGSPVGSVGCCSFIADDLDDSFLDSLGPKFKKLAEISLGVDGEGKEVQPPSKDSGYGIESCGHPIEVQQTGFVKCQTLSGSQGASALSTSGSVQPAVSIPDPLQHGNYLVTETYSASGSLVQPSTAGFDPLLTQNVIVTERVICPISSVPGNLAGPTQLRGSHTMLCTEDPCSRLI
Myeloid diff MLP = myeloid differentiation induction; calls only at 10 µM; ER-HoxA9 myeloid progenitors, lysozyme-GFP differentiation, flow cytometry; 360,000 compounds, 1% hits; AID 624256;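 active = normalized GFP-positive differentiation at or above the plate's own cutoff, the solvent-only control mean plus 3 SD; inconclusive = no clear call, values can overlap the other calls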;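 note: cells exposed to compound for four days before flow analysis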
Numbers stand for hits; - = inactive; ? = inconclusive; . = no result shown; + = active, no number.

SMILES	Vif inh	T cell modulator	Pemphigus Ab inh	Myeloid diff MLP
Cc1cc(NC2CCCCC2)nc2ccccc12	-	-	-	-
CC(C)NC(=O)C1Cc2c(-c3ccc4c(c3)OCO4)ccnc2O1 (configuration not stated)	?	.	.	-
Cc1cccc(Nc2nc(-c3ccc(O)c(O)c3)cs2)n1	64	-	-	-
O=C(c1cnn(-c2nc3ccccc3s2)c1)c1ccccc1O	.	-	8.3	-
O=C1c2ccccc2S(=O)(=O)N1CC(O)Cn1ccc2ccccc21 (configuration not stated)	-	-	-	+
COCCNC(=O)C1(C)CCCN(C(=O)c2cccc(C(F)(F)F)c2)C1 (configuration not stated)	-	.	.	-
COc1ccc(-n2c(=S)[nH]c3cc(C(=O)NCc4ccco4)ccc3c2=O)cc1OC	-	-	-	-
COc1ccc(-c2oc3ccc(N4CCOCC4)cc3c2C#CCO)cc1	-	-	-	-
Cc1cccc(CN2C(=O)N/C(=C/c3ccc(C)s3)C2=O)c1	-	-	-	+
Cc1nnc(NC(=O)Cn2nc(C)c3ccccc3c2=O)s1	70	-	-	-
CC12CCC(C(=O)NCCc3ccccc3)(OC1=O)C2(C)C (configuration not stated)	51.9	-	-	-
O=C(O)c1ccc(NC(=O)c2ccc3c(c2)C(=O)N(CC2CCCO2)C3=O)cc1 (configuration not stated)	-	-	.	-
CCCCC[C@@H](C)N1C[C@H](COCc2ccccc2)Oc2cc(N3CC[C@H](O)C3)ccc2S1(=O)=O	.	.	.	-
Nc1ccc2cccc(O)c2c1	-	.	64	-
CN(Cc1ccccc1)S(=O)(=O)c1ccc(Cl)c(C(=O)NCCCN2CCOCC2)c1	-	-	-	-
COc1ccc(C(=O)Oc2ccc3c(c2)OCO3)cc1OC	-	-	21	-
NC1=NC2(CCCCC2)N(c2cccc(Cl)c2)C(N)=N1	-	-	-	+
COc1cccc(OCc2cc(C(=O)N3CCC(c4ccncc4)CC3)no2)c1	-	-	-	+
Fc1cccc(-c2cncc(N3CCN(CCN4CCCC4)CC3)n2)c1	-	.	.	-
O=C1NC(NS(=O)(=O)c2ccccc2)(C(F)(F)F)C(=O)N1CCc1ccccc1 (configuration not stated)	-	-	.	-
COc1ccc(/C=N/NC(=O)c2ccco2)cc1Cn1nc(C)c([N+](=O)[O-])c1C	-	-	-160	-
Cc1cccc(NC(=O)CSc2nsc(SCC(=O)Nc3cccc(C)c3)c2C#N)c1	-	-	-	-
Clc1ccc2c(NCCNC3CCCCC3)ccnc2c1	?	.	-	+
Cc1nc(C)c(-c2csc(Nc3ccc(Cl)cn3)n2)s1	-	.	-	-
CC(C)N(C)c1ncnc2c1ncn2[C@H]1CN(C2CCCC2)C[C@@H](CO)O1	-	.	.	-
SMILES	Vif inh	T cell modulator	Pemphigus Ab inh	Myeloid diff MLP
O=C(C[C@H]1C/C=C\CC[C@H](Cc2ccc(F)cc2)C(=O)OC[C@H]2CCCN2C1=O)N[C@@H](CO)Cc1ccccc1	-	-	.	-
CCCCCCOC(=O)C(C#N)c1nc2ccccc2nc1N1CCOCC1 (configuration not stated)	181.8	-	-	-
CCCCc1ccc(S(=O)(=O)NC(=O)C2(C)CCN2C(=O)CC2CC2)cc1 (configuration not stated)	-	.	.	-
CS(=O)(=O)Nc1ccccc1C(=O)OCC(=O)N1CCC(c2ccccc2)=N1	-	-	-	-
Cc1ccnc(NC(=O)CCC(=O)N(CC(=O)NCCc2ccccc2)c2ccc(F)cc2)c1	-	-	-	-
Cc1cc2nc(NC(=O)C3(C)CCCN(C(C)C)C3)[nH]c2cc1C (configuration not stated)	-	.	.	-
Cc1ccc(C(=O)Nc2ccc3c(c2)C(=O)N(CC2CCCO2)C3=O)cc1 (configuration not stated)	-	65	.	-
CC(C)(C)n1nnnc1C(c1ccccc1)N1CCN(c2ccc(C(F)(F)F)cn2)CC1 (configuration not stated)	.	.	.	-
O=C(COC(=O)Cn1[nH]c(=O)c2ccccc2c1=O)NNC(=O)c1ccc(Br)cc1	-	-	-	-
O=c1c2ccccc2sn1-c1cccc(Cl)c1	-	.	40.5	-
COc1ccc(N2CCN(S(=O)(=O)CCNC(=O)COc3ccccc3)CC2)cc1	-	-	-	-
O=C1c2ccccc2C(=O)N1CCCN1C(=O)c2ccccc2C1=O	-	.	-1.0	-
CC1CCCC(C)N1C(=O)CSc1nnc(NC(=O)c2cccs2)s1 (configuration not stated)	109	-	.	-
COc1ccccc1Oc1ccc(NC(=O)c2ccc(Cl)cc2)cc1	-	-	-	-
Cc1ccccc1N(C(=O)c1csnn1)C(C(=O)NC1CCCCC1)c1ccncc1 (configuration not stated)	-	-	-	+
CCn1c(SCCN2CCCCC2)nc2c1c(=O)n(C)c(=O)n2C	-	.	-	-
N#CC(c1cccc([N+](=O)[O-])c1)C(CC(=O)c1ccccc1)c1ccccc1 (configuration not stated)	-	.	-	-
COc1ccc(NS(=O)(=O)c2cccc(C(=O)N3CCN(c4ccccc4O)CC3)c2)cc1	-	-	-	-
CCc1nc(N)c(C#N)c(-c2ccc(F)cc2)c1C	-	-	-	-
COCCNc1oc(/C=C/c2ccccc2)nc1C#N	55	-	-	-
N#Cc1ccc(CSc2nnc(-c3cccs3)n2-c2ccccc2)cc1	55	-	-	-
CN(C)CCNC(=O)/C(=C/c1ccc(-c2cccc([N+](=O)[O-])c2)o1)NC(=O)c1ccccc1	-	-	-	-
Cc1ccc(C)c(S(=O)(=O)N2CCN(C(=O)Cc3sc(C)nc3-c3ccc(F)cc3)CC2)c1	-	.	-	-
CC(C)N(C(=O)[C@H]1C[C@H](CC(=O)NC(C)(C)C)C(=O)N2CCc3c([nH]c4cc(-c5ccco5)ccc34)[C@]12C)C(C)C	-	.	-	-
COc1cc(/C=C/C(=O)OCC(=O)N2CCCc3ccccc32)ccc1OCC#N	.	-	-	-
SMILES	Vif inh	T cell modulator	Pemphigus Ab inh	Myeloid diff MLP
COc1ccccc1N(C)c1cc2c(c3c1ccn3C)C1CCC2O1 (configuration not stated)	.	.	.	-
COc1cc(C(=O)NNC(=O)c2nn(C)c(=O)c3ccccc23)cc(OC)c1OC	-	-	-	-
COC(=O)c1c(C)[nH]c(C)c1C(=O)c1ccccc1Cc1ccccc1	-	-	-	+
COc1ccc(N2CCN(S(=O)(=O)CCNC(=O)COc3cccc(OC)c3)CC2)cc1	-	-	54	?
CCOn1c(=O)c(C)[n+]([O-])c2ccccc21	?	-	-	-
O=c1ccn([C@@H]2O[C@H](CNCc3c(OCc4ccccc4F)ccc4ccccc34)[C@@H](O)[C@H]2O)c(=O)[nH]1	-	.	.	-
COCCCNC(=O)C(Cc1ccccc1)NS(=O)(=O)c1ccc2c(c1)c(=O)n(C)c(=O)n2C (configuration not stated)	-	-	-	-
CC1=C(C(=O)N2CCOCC2)CC(CC(=O)NCc2cccc3ccccc23)C(=O)N1Cc1ccc(C(C)(C)C)cc1 (configuration not stated)	.	.	.	-
Cc1cc(C)cc(C(O)c2ncc(-c3cccc(C(F)(F)F)c3)[nH]2)c1 (configuration not stated)	.	.	.	-
COc1ccc(/C=C/C(=O)c2cc(F)ccc2OC(=O)c2ccccc2OC)cc1OC	91	.	-	.
